Laboratory results reported in ChEMBL document CHEMBL2150944, “Antimalarial activity of pyrroloiminoquinones from the Australian marine sponge Zyzzya sp” (J Med Chem, 2012).
Structures can show the parent of a compound that is named as a salt. Activity calls are given as the source filed them. The rule behind the calls is not given here.

Tests used:
[1] = Selectivity index, ratio of IC50 for human HEK293 cells to IC50 for chloroquine-sensitive Plasmodium falciparum 3D7; assay type: toxicity, cell-based; details: read-out: Ratio IC50
[2] = Selectivity index, ratio of IC50 for human HEK293 cells to IC50 for chloroquine-resistant Plasmodium falciparum Dd2; assay type: toxicity, cell-based; details: read-out: Ratio IC50
HEK293 = test: Cytotoxicity against human HEK293 cells assessed as growth inhibition after 72 hrs by Alamar blue assay; assay type: cell-based; details: HEK293, 72 h
Summary of the method: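 HEK293 adherent cells (3000/well) were incubated with compound for 72 h at 37 °C and 5% CO2. Medium was removed, then 10% Alamar Blue was added for 5−6 h. Fluorescence was read at ex 535/em 590 nm. Inhibition was normalised to DMSO and 10 μM puromycin controls. IC50 came from nonlinear variable-slope regression of % inhibition against log dose.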

Plasmodium falciparum [3] = test: Antimalarial activity against chloroquine-sensitive Plasmodium falciparum 3D7 assessed as growth inhibition after 72 hrs by DAPI staining; assay type: functional, organism-based; details: 3D7, 72 h
Summary of the method: (§1)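 P. falciparum 3D7 or Dd2 at 2% or 3% parasitemia, 0.3% hematocrit, exposed 72 h at 37 °C, 5% CO2. Staining with DAPI plus saponin and Triton X-100, 5 h at room temperature in the dark, then confocal imaging and automated counting of parasite spots. Percent inhibition is calculated against DMSO and 2 μM artemisinin controls.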

Plasmodium falciparum [4] = test: Antimalarial activity against chloroquine-resistant Plasmodium falciparum Dd2 assessed as growth inhibition after 72 hrs by DAPI staining; assay type: functional, organism-based; details: Dd2, 72 h; summary of the method: as §1
Plasmodium falciparum [5] = test: Antimalarial activity against chloroquine-sensitive Plasmodium falciparum 3D7 trophozoite stage assessed as growth inhibition at 180 nM after 10 hrs by [3H]-hypoxanthine incorporation assay; assay type: functional, organism-based
Summary of the method: (§2)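 Synchronous 3D7 rings (~10−16 h post-invasion) or trophozoites (~24−30 h post-invasion) were used at 0.5% parasitemia and 5% hematocrit. Cultures were exposed to compound or 0.04% DMSO vehicle for 4, 6 or 10 h, then washed. Triplicate wells received 0.5 μCi 3H-hypoxanthine, and incorporation was counted after ~48−72 h. Results are % growth versus matched vehicle controls, from ≥2 independent experiments.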

Plasmodium falciparum [6] = test: Antimalarial activity against chloroquine-sensitive Plasmodium falciparum 3D7 trophozoite stage assessed as growth inhibition at 360 nM after 10 hrs by [3H]-hypoxanthine incorporation assay; assay type: functional, organism-based; summary of the method: as §2
Plasmodium falciparum [7] = test: Antimalarial activity against chloroquine-sensitive Plasmodium falciparum 3D7 ring stage assessed as growth inhibition upto 360 nM after 10 hrs by [3H]-hypoxanthine incorporation assay; assay type: functional, organism-based; summary of the method: as §2
[8] = Half life in human liver microsomes at 1 uM after 60 mins; assay type: ADME, Microsome
Summary of the method: (§3)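 1 μM compound incubated at 37 °C with human or mouse liver microsomes (0.4 mg/mL protein) in 0.1 M phosphate pH 7.4. Reaction started with an NADPH-regenerating system plus MgCl2 and quenched with ice-cold acetonitrile at time points up to 60 min. Parent loss is followed by LC−MS and fitted to exponential decay, giving half-life and in vitro CLint.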

[9] = Half life in mouse liver microsomes at 1 uM after 60 mins; assay type: ADME, Microsome; summary of the method: as §3
[10] = Intrinsic clearance in human liver microsomes assessed as per mg of protein at 1 uM after 60 mins; assay type: ADME, Microsome; details: read-out: CLH; summary of the method: as §3
[11] = Intrinsic clearance in mouse liver microsomes assessed as per mg of protein at 1 uM after 60 mins; assay type: ADME, Microsome; details: read-out: CLH; summary of the method: as §3
[12] = Plasma concentration in Swiss mouse at 8 mg/kg, sc administered as suspension measured 1 hr post dose; assay type: ADME, organism-based; set-up: dose 8 mg/kg, route subcutaneous
Summary of the method: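 Nonfasted male Swiss outbred mice (26−34 g) received a nominal 8 mg/kg subcutaneously into the dorsal skinfold. The compound was given as a suspension in saline vehicle containing 5−7% DMSO. Blood was taken by cardiac puncture under isoflurane at 0.25, 1 or 4 h, with n = 2 mice per time point, into stabilizer-containing heparinized tubes. Plasma was acetonitrile-precipitated and quantified by UPLC−MS.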

[13] = Toxicity in Swiss albino mouse for 4 days; assay type: organism-based; details: in vivo
Summary of the method: (§4)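 Healthy mice dosed subcutaneously daily for 4 consecutive days, compound in Tween 80/ethanol (7/3 v/v) diluted 10-fold in distilled water (~0.2 mL). Mice are assessed before and after dosing for weight loss >10%, ruffled coat, shaking, severe pallor, reduced activity and behaviour changes.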

Plasmodium berghei [14] = test: Antimalarial activity against chloroquine-sensitive Plasmodium berghei ANKA infected in Swiss albino mouse assessed as suppression of parasitemia at 8 mg/kg/day, ip measured on day 1 post infection by Giemsa staining relative to control; assay type: functional; details: route intraperitoneal
Plasmodium berghei [15] = test: Antimalarial activity against chloroquine-sensitive Plasmodium berghei ANKA infected in Swiss albino mouse assessed as suppression of parasitemia at 8 mg/kg/day, ip measured on day 2 post infection by Giemsa staining relative to control; assay type: functional; details: route intraperitoneal
Plasmodium berghei [16] = test: Antimalarial activity against chloroquine-sensitive Plasmodium berghei ANKA infected in Swiss albino mouse assessed as suppression of parasitemia at 8 mg/kg/day, ip measured on day 3 post infection by Giemsa staining relative to control; assay type: functional; details: route intraperitoneal
Plasmodium berghei [17] = test: Antimalarial activity against chloroquine-sensitive Plasmodium berghei ANKA infected in Swiss albino mouse assessed as suppression of parasitemia at 8 mg/kg/day, ip measured on day 4 post infection by Giemsa staining relative to control; assay type: functional; details: route intraperitoneal
HCT-116 = test: Cytotoxicity against human HCT116 cells; assay type: functional, cell-based
XRS6 = test: Cytotoxicity against Chinese hamster Xrs-6 cells; assay type: cell-based; details: Cricetulus griseus
[18] = Plasma concentration in Swiss mouse at 8 mg/kg, sc administered as solution measured 1 hr post dose; assay type: ADME, organism-based; set-up: dose 8 mg/kg, route subcutaneous
Summary of the method: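 Nonfasted male Swiss outbred mice (26−34 g), nominal 8 mg/kg subcutaneous into the dorsal skinfold in saline vehicle with 5−7% DMSO. Blood is drawn by cardiac puncture under isoflurane at 0.25, 1 or 4 h (n = 2 per time point) into stabilizer. Plasma is precipitated with acetonitrile and quantified by UPLC−MS against standards in blank mouse plasma.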

Mus musculus [19] = test: Toxicity in Swiss albino mouse assessed as ruffled coat upto 4 mg/kg/day for 4 days; assay type: organism-based; details: in vivo, 96 h; summary of the method: as §4
Plasmodium falciparum [20] = test: Antimalarial activity against chloroquine-sensitive Plasmodium falciparum 3D7 ring stage assessed as growth inhibition at 204 nM after 10 hrs by [3H]-hypoxanthine incorporation assay; assay type: functional, organism-based
Summary of the method: (§5)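 Synchronous 3D7 rings (~10−16 h post-invasion) or trophozoites (~24−30 h post-invasion), 0.5% parasitemia, 5% hematocrit, exposed 4, 6 or 10 h to compound or 0.04% DMSO vehicle. Cultures are washed, plated in triplicate with 0.5 μCi 3H-hypoxanthine, and incorporation is counted after ~48−72 h. Percent growth is relative to matched vehicle controls, from at least two independent experiments.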

Plasmodium falciparum [21] = test: Antimalarial activity against chloroquine-sensitive Plasmodium falciparum 3D7 ring stage assessed as growth inhibition at 408 nM after 10 hrs by [3H]-hypoxanthine incorporation assay; assay type: functional, organism-based; summary of the method: as §5
Plasmodium falciparum [22] = test: Antimalarial activity against chloroquine-sensitive Plasmodium falciparum 3D7 trophozoite stage assessed as growth inhibition at 204 nM after 10 hrs by [3H]-hypoxanthine incorporation assay; assay type: functional, organism-based; summary of the method: as §5
Plasmodium falciparum [23] = test: Antimalarial activity against chloroquine-sensitive Plasmodium falciparum 3D7 trophozoite stage assessed as growth inhibition at 408 nM after 10 hrs by [3H]-hypoxanthine incorporation assay; assay type: functional, organism-based; summary of the method: as §5
Mus musculus [24] = test: Toxicity in Swiss albino mouse assessed as shaking upto 4 mg/kg/day, sc for 4 days; assay type: organism-based; set-up: route subcutaneous; details: in vivo, 96 h; summary of the method: as §4
Mus musculus [25] = test: Toxicity in Swiss albino mouse assessed as severe pallor upto 4 mg/kg/day, sc for 4 days; assay type: organism-based; set-up: route subcutaneous; details: in vivo, 96 h; summary of the method: as §4
Mus musculus [26] = test: Toxicity in Swiss albino mouse assessed as reduced activity upto 4 mg/kg/day, sc for 4 days; assay type: organism-based; set-up: route subcutaneous; details: in vivo, 96 h; summary of the method: as §4
Mus musculus [27] = test: Toxicity in Swiss albino mouse assessed as behaviour changes upto 4 mg/kg/day, sc for 4 days; assay type: organism-based; set-up: route subcutaneous; details: in vivo, 96 h; summary of the method: as §4
Mus musculus [28] = test: Toxicity in Swiss albino mouse assessed as body weight loss > 10 % upto 4 mg/kg/day, sc for 4 days; assay type: organism-based; set-up: route subcutaneous; details: in vivo, 96 h; summary of the method: as §4
Mus musculus [29] = test: Toxicity in Swiss albino mouse assessed as ruffled coat at 8 mg/kg/day for 4 days; assay type: organism-based; details: in vivo, 96 h; summary of the method: as §4
Mus musculus [30] = test: Toxicity in Swiss albino mouse assessed as body weight loss > 10 % at 8 mg/kg/day, sc for 4 days; assay type: organism-based; set-up: route subcutaneous; details: in vivo, 96 h; summary of the method: as §4
Mus musculus [31] = test: Toxicity in Swiss albino mouse assessed as reduced activity at 8 mg/kg/day, sc for 4 days; assay type: organism-based; set-up: route subcutaneous; details: in vivo, 96 h; summary of the method: as §4
Plasmodium berghei [32] = test: Antimalarial activity against chloroquine-sensitive Plasmodium berghei ANKA infected in Swiss albino mouse assessed as suppression of parasitemia at 4 mg/kg/day, ip measured on day 4 post infection by Giemsa staining; assay type: functional, organism-based
[33] = biological target: DNA topoisomerase 2-alpha (Homo sapiens) (UniProt P11388); test: Inhibition of topoisomerase 2 by decatenation assay
Sequence of DNA topoisomerase 2-alpha (Homo sapiens) (P11388 whole entry): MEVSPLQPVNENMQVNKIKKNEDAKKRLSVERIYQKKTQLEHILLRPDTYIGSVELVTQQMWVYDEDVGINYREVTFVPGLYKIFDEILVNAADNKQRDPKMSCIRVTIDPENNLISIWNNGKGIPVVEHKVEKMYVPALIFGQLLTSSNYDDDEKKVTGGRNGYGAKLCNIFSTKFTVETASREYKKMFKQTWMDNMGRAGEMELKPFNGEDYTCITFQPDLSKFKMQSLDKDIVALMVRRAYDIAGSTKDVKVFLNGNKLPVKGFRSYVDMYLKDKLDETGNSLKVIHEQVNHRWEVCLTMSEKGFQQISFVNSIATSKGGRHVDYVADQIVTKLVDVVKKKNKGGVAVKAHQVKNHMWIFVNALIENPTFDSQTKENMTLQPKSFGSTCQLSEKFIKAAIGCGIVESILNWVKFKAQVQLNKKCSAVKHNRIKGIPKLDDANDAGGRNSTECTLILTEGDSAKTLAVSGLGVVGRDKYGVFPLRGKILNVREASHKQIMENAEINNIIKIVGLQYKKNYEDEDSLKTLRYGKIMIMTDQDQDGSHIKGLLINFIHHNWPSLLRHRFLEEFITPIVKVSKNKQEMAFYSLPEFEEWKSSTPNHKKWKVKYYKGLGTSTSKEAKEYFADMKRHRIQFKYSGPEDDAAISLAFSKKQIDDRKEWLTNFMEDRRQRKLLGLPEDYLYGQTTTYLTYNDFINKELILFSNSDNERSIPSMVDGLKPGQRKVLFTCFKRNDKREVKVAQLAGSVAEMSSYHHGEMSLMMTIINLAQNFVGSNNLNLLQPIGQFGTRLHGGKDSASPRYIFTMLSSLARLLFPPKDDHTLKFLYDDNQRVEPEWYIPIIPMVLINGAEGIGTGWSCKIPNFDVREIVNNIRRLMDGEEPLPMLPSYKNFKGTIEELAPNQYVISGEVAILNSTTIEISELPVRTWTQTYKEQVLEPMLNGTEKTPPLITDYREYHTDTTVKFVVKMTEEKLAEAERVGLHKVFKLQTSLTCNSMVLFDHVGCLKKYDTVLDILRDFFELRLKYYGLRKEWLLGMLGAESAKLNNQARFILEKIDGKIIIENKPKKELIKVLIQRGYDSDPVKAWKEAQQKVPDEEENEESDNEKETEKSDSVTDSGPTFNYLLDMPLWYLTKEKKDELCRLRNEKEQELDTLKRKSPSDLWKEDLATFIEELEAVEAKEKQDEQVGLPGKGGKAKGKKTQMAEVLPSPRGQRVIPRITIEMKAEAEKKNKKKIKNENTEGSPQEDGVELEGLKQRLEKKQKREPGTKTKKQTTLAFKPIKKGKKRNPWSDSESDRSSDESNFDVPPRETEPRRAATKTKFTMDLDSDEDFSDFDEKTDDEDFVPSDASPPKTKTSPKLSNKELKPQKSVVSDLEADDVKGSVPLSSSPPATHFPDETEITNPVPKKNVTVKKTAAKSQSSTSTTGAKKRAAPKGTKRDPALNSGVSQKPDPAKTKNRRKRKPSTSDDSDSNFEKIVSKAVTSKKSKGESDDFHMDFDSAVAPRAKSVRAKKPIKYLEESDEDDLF

Cn1cc2c3c1C(=O)C(NCCc1ccc(O)cc1)=CC3=NCC2 [MAKALUVAMINE K TFA SALT]
selectivity ratio [1]: 3
selectivity ratio [2]: 4
IC50 (HEK293): 1100 nM
IC50 (Plasmodium falciparum [3]): 396 nM
IC50 (Plasmodium falciparum [4]): 300 nM

Cn1cc2c3c1C(=O)C(N/C=C/c1ccc(O)cc1)=CC3=[N+](C)CC2.O=C([O-])C(F)(F)F [MAKALUVAMINE G]
selectivity ratio [1]: 55
selectivity ratio [2]: 51
IC50 (HEK293): 2000 nM
IC50 (Plasmodium falciparum [3]): 36 nM
IC50 (Plasmodium falciparum [4]): 39 nM
growth inhibition (GI) (Plasmodium falciparum [5]): Active
growth inhibition (GI) (Plasmodium falciparum [6]): Active
growth inhibition (GI) (Plasmodium falciparum [7]): inactive
half-life at 1 µM [8]: 8.8 min
half-life at 1 µM [9]: 7.4 min
microsomal CLint at 1 µM [10]: 197 µL/min/mg
microsomal CLint at 1 µM [11]: 235 µL/min/mg
concentration at 1 h [12]: < 40 nM
MTD at 96 h [13]: 8 mg/kg/day
Activity (Plasmodium berghei [14]): 10%
Activity (Plasmodium berghei [15]): 35%
Activity (Plasmodium berghei [16]): 47%
Activity (Plasmodium berghei [17]): 48%

O=C1C(NCCc2ccc(O)cc2)=CC2=NCCc3c[nH]c1c32 [MAKALUVAMINE D]
IC50 (HCT-116): > 170 nM
IC50 (XRS6): 80 nM

C[N+]1=C2C=C(NCCc3ccc(O)cc3)C(=O)c3[nH]cc(c32)CC1.O=C([O-])C(F)(F)F [MAKALUVAMINE J TFA SALT]
concentration at 1 h [18]: 1700 nM
Activity (Mus musculus [19]): Non-toxic
selectivity ratio [1]: 48
selectivity ratio [2]: 54
IC50 (HEK293): 1200 nM
IC50 (Plasmodium falciparum [3]): 25 nM
IC50 (Plasmodium falciparum [4]): 22 nM
growth inhibition (GI) (Plasmodium falciparum [20]): Active
growth inhibition (GI) (Plasmodium falciparum [21]): Active
growth inhibition (GI) (Plasmodium falciparum [22]): Active
growth inhibition (GI) (Plasmodium falciparum [23]): Active
half-life at 1 µM [8]: > 350 min
half-life at 1 µM [9]: 42 min
microsomal CLint at 1 µM [10]: < 5 µL/min/mg
microsomal CLint at 1 µM [11]: 41 µL/min/mg
Activity (Mus musculus [24]): Non-toxic
Activity (Mus musculus [25]): Non-toxic
Activity (Mus musculus [26]): Non-toxic
Activity (Mus musculus [27]): Non-toxic
Activity (Mus musculus [28]): Non-toxic
Activity (Mus musculus [29]): Toxic
Activity (Mus musculus [30]): Toxic
Activity (Mus musculus [31]): Toxic
Activity (Plasmodium berghei [32]): inactive

Cn1cc2c3c1C(=O)C(N)=CC3=NCC2 [MAKALUVAMINE A]
IC50 (HCT-116): > 170 nM
IC90 [33]: 41000 nM
IC50 (XRS6): 80 nM

C[N+]1=C2C=C(N/C=C/c3ccc(O)cc3)C(=O)c3[nH]cc(c32)CC1 [MAKALUVAMINE L]
selectivity ratio [1]: 35
selectivity ratio [2]: 66
IC50 (HEK293): 1400 nM
IC50 (Plasmodium falciparum [3]): 40 nM
IC50 (Plasmodium falciparum [4]): 21 nM

C[N+]1=C2C=C(N)C(=O)c3[nH]cc(c32)CC1 [MAKALUVAMINE C]
IC50 (HCT-116): > 170 nM
IC50 (XRS6): 80 nM
